# Compound activity: PubChem BioAssay, Broad Institute
# A selection: hits, their analogues and other compounds. The true share with any hit is near 3.7%.
# DENV2 CPE rescue – DENV2-induced cell death inhibition. DENV2-infected cells, cytopathic effect rescue, plate reader. CPE inhibition, % at 9.99 µM. 350,000 tested, 1.7% active. AID 651640; in the data active means CPE inhibition above about 20%, passing the limit was not always enough; inconclusive means no clear call, values can overlap the other calls; tested in BHK-21 cells;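 further: 0% = median of neutral control wells and 100% = median of positive control wells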
# ERAP1 inh – blocks human ERAP1 aminopeptidase activity; recombinant ERAP1, Leu-AMC fluorescence, 60 min; inhibition, % at 10.7 µM; 340,000 tested, 0.15% active; Q9NZ08;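 active means mean replicate inhibition of at least 30%, or all replicates individually reaching that 30% level; inactive means mean below 30% and not every replicate reaching it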;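 further: 0% = neutral control wells and 100% = L-leucinethiol positive control wells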
# CFTR F508del cor – CFTR F508del correction in bronchial cells. activity (quench increase), % at 7.58 µM. 350,000 tested, 0.36% active. CFBE cells, YFP halide quenching; stimulated with forskolin plus potentiator P3; % fluorescence drop versus neutral controls;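 active means mean added fluorescence quench of at least 8% versus neutral control, with both replicates also reaching 8%; inconclusive means only one of the mean or replicate conditions met; inactive means mean below 8% and not both replicates reaching 8%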;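 further: cells transiently co-express mutant CFTR-F508del with the halide-sensitive YFP; corrector assay measuring rescue of mutant channel to the surface after 24 h compound exposure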
# E-sel inducer – induces E-selectin expression in human endothelial cells. activation, % at 7.58 µM. HUVEC E-selectin immunofluorescence imaging; normalized: neutral wells 0, TNF-alpha wells 100. 260,000 tested, 0.37% active. P16581;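 active means mean E-selectin-positive cell signal at least 10% of the positive control, reached in at least 60% of replicates, without over 20% cell loss; inconclusive means no rule given, readout overlaps actives, possibly toxicity-flagged; inactive means the rest, including those meeting only one limit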
#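 Read-out basis: % PE-positive cells; Test system: HUVEC primary endothelial cells; Technique: immunofluorescence imaging; Dosing: single-point compound dose.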
# FGF22 binding – shifts melting point of recombinant human FGF22; Q9HCT0; recombinant FGF22 thermal shift, SYPRO orange fluorescence; percent of sucrose octasulfate shift, DMSO zero; activity (Tm shift, normalised), % at 9.99 µM; 340,000 tested, 1.5% active; AID 651658;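 active means mean Tm shift, scaled 0 neutral to 100 positive control, at about 1.3% or above, every replicate too, limit read from the data; inconclusive means no clear call, values can overlap the other calls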
# Target sequence (Q9HCT0 whole entry, looked up): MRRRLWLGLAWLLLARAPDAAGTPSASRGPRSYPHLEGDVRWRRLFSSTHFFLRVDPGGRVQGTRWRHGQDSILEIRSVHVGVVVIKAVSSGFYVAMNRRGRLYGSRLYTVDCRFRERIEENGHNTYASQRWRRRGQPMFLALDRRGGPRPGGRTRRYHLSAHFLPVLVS
# * marks the source's active call; other numbers are inactive results; u = inconclusive; x = no result given; ! = not active in a repeat.
SMILES,DENV2 CPE rescue,ERAP1 inh,CFTR F508del cor,E-sel inducer,FGF22 binding
O=C(Nc1ccn(CCCNCCN2CCOCC2)c(=O)n1)OCc1ccccc1,8.6,0.6,1.0,0.3,-0.3
Nc1[nH]c(C(=O)c2ccc(Br)cc2)c(-c2c(F)cccc2F)c1C(=O)NCCc1c[nH]c2ccccc12,39.3*,-0.9,2.5,0.0,0.0
COc1ccc2c3c([nH]c2c1)[C@@H](CO)N(C(=O)c1ccccn1)CC31CCN(C(=O)C2CCCC2)CC1,23.5*,2.9,-0.7,0.1,-0.3
Cc1ccc(S(=O)(=O)NCC(=O)OCC(=O)N2CC(=O)Nc3ccccc32)cc1,-0.8,-1.6,2.6,x,-0.1
C[C@@H]1CN([C@@H](C)CO)C(=O)Cc2cc(NC(=O)Nc3ccc(C(F)(F)F)cc3)ccc2O[C@H]1CN(C)C(=O)Nc1cccc2ccccc12,-9.5,-5.9,-1.3,-6.7,0.0
CCOc1cccc(-c2c(C(=O)N/N=C/c3cccnc3)nnn2-c2nonc2N)c1,-1.5,-0.9,-1.4,x,0.2
CC(=O)c1ccc(NC(=O)c2cc(Cl)nc3ccccc23)cc1,-7.5,1.5,0.8,x,43.4*
C#Cc1ccc([C@H]2C=C(C(=O)OCC=C)O[C@@H](OCC)[C@@H]2CCCO)cc1,48.7*!,0.7,-3.9,-0.1,0.0
CC(C)NC(=O)Nc1ccc2c(c1)C(=O)N([C@@H](C)CO)C[C@@H](C)[C@@H](CN(C)S(=O)(=O)c1ccc(F)cc1)OCCCC[C@@H](C)O2,1.9,-1.3,2.6,0.3,-0.3
CN(C(=O)c1cc2c(=O)n3ccccc3nc2n1C)C1CCCCC1,-1.2,60.8*,0.6,0.0,-0.2
CN(C)C1(CNC(=O)C2CCN(S(=O)(=O)c3ccccc3C(F)(F)F)CC2)CCCCC1,31.0*,-1.3,-0.5,x,-0.1
CCNC(=O)c1cc2c(c(-c3cccc(-c4ccncc4)c3)n1)[C@@H](CCO)N(S(=O)(=O)CC)C2,51.4*,0.5,-0.9,-0.1,0.0
CCC(=O)N1CCC2(CC1)CN(C(=O)NC1CCCC1)[C@@H](CO)c1c2c2ccc(OC)cc2n1C,-14.4,x,0.9,-0.3,0.0
C[C@@H]1CN([C@H](C)CO)C(=O)c2cccc(NC(=O)C3CCOCC3)c2O[C@@H]1CN(C)Cc1ccc(C(F)(F)F)cc1,39.0*,-2.9,-2.3,-13.1,0.1
O=C(Nc1ccc2snnc2c1)N1CCCCC1,5.3,-8.0,-0.9,x,0.4
Cc1cc2ccccc2n1CCNC(=O)c1ccc(S(=O)(=O)N2CCCCC2)cc1,-7.4,-2.7,1.4,93.5*,-0.2
Cc1oc(-c2ccccc2)cc1C(=O)Nc1cccc(/C=C\C(=O)O)c1,-3.3,-29.1,4.5,x,43.5*
O=C(C[C@H]1C[C@@H]2c3cc(NC(=O)NC4CCCCC4)ccc3O[C@@H]2[C@@H](CO)O1)NCC(F)(F)F,-9.3,0.6,-1.2,0.7,-0.1
CN(CC(=O)Nc1cccc(F)c1)C(=O)CNS(=O)(=O)c1ccc(N(C)C)c([N+](=O)[O-])c1,89.5*,-2.5,0.7,-0.5,0.0
COc1ccc(CN(C)C[C@H]2OCCCC[C@H](C)Oc3ccc(NC(=O)CCC(F)(F)F)cc3C(=O)N([C@@H](C)CO)C[C@@H]2C)cc1,43.7*!,1.6,-3.8,x,-0.2
O=C(CSc1nccn(-c2ccc(F)c(Cl)c2)c1=O)NC1CCCC1,21.7*,2.1,-0.2,0.2,0.3
CCNC(=O)C[C@@H]1CC[C@H]2[C@@H](COc3ccc(NC(=O)C4CCCCC4)cc3C(=O)N2C)O1,3.8,-0.6,-0.6,-0.1,-0.2
CC1(C)CC(=O)C=C(c2ccc(COC(=O)C(c3ccccc3)c3ccccc3)cc2)C1=O,54.1*,5.7,2.5,0.5,0.2
O=C(C[C@@H]1CC[C@@H](NC(=O)C2CCC2)[C@@H](CO)O1)NCCCN1CCOCC1,3.3,-2.9,2.1,-0.2,0.3
CCOC(=O)C1=C(C)NC(=S)NC1C (stereo not drawn),-3.1,0.3,-1.3,x,43.8*
SMILES,DENV2 CPE rescue,ERAP1 inh,CFTR F508del cor,E-sel inducer,FGF22 binding
Cc1ccc(-c2csc(NC(=O)c3ccc(S(=O)(=O)N4CCc5ccccc54)cc3)n2)cc1,25.4*,-0.5,-1.0,1.8,0.0
C[C@@H]1CN([C@@H](C)CO)C(=O)Cc2cc(NS(=O)(=O)c3ccc(F)cc3)ccc2O[C@H]1CN(C)C(=O)Nc1cccc2ccccc12,-3.2,-4.1,-1.8,0.0,0.3
COc1ccc2c3c([nH]c2c1)[C@@H](CO)N(C(=O)Nc1ccc(F)cc1)CC31CN(CC2CCOCC2)C1,10.0,4.1,-0.3,-0.3,-0.1
CC(C)(C)S(=O)N1Cc2cc(C(=O)O)nc(-c3cccc(-c4cccc(F)c4)c3)c2[C@H]1CCO (stereo partly drawn),19.0,-11.4,x,0.3,0.6
COc1ccc(-n2c(NN)nc3sc4c(c3c2=O)CCCC4)cc1,-3.8,-0.2,2.6,-0.1,42.9*
COc1ccc(S(=O)(=O)N(C)C[C@H]2Oc3ccc(NS(=O)(=O)c4cccs4)cc3CC(=O)N([C@@H](C)CO)C[C@@H]2C)cc1,26.3*,-0.1,-2.7,-0.3,-0.2
Cc1nc(C)c(Cc2ccccc2Cl)c(=O)[nH]1,2.0,1.9,x,-2.1,-0.2
CO[C@H]1CN(C)C(=O)c2cc(NC(=O)CC(F)(F)F)ccc2OC[C@H](C)N(C(=O)C2CCCCC2)C[C@H]1C,50.1*,-2.4,-0.8,0.0,-0.2
COc1ccc(CN2CC3(C2)CN(C(=O)CN(C)C)[C@H](CO)c2[nH]c4cc(OC)ccc4c23)cc1,18.8,3.9,-0.9,-0.4,0.1
CCOC(=O)C1CCCN(C(=O)c2ccc3nc(-c4ccccc4)c(-c4ccccc4)nc3c2)C1 (stereo not drawn),-5.0,-2.9,-1.7,x,0.0
O=C(CCNc1n[nH]c(=O)[nH]c1=O)N/N=C/c1ccccc1Br,1.5,2.8,-1.7,x,43.6*
COCC(=O)N[C@@H]1CC[C@H](CC(=O)NCc2ccccc2OC)O[C@H]1CO,11.2,2.0,-2.0,0.1,0.0
Cc1cccc(NC(=O)c2cccc(C(=O)Nc3cccc(C)c3)c2)c1,-1.7,1.3,-0.4,0.3,2.0*
COc1ccc(NC(=O)N2CCCCN3[C@H](C2)[C@H](c2ccc(-c4ccccc4C)cc2)[C@@H]3CO)cc1,26.8*,-0.6,0.0,0.3,-0.5
C[C@@H]1CN([C@H](C)CO)C(=O)Cc2cc(NS(=O)(=O)c3cccs3)ccc2O[C@@H]1CN(C)C(=O)Nc1ccc(C(F)(F)F)cc1,-4.2,-0.8,0.6,x,-0.2
O=C(C[C@@H]1CC[C@H]2[C@@H](COC[C@H](O)CN2S(=O)(=O)c2ccccc2)O1)N1CCOCC1,2.2,-7.4,-0.3,0.4,0.1
O=C(O)Cn1c2c(c3ccccc31)CSc1ccc(Cl)cc1-2,-2.9,9.0,2.5,0.1,1.9*
C[C@H](CO)N1C[C@H](C)[C@H](CN(C)C(=O)c2ccccc2F)Oc2ncc(-c3cncnc3)cc2C1=O,13.3,1.2,-1.8,-0.2,-0.2
